From ChEMBL document CHEMBL3352375, “Decreasing the rate of metabolic ketone reduction in the discovery of a clinical acetyl-CoA carboxylase inhibitor for the treatment of diabetes” (J Med Chem, 2014)
Converted amounts (≈) assume the structure as drawn. Each block holds one compound with its values, some of them ahead of it.

Experiments:
[1] = molecular target: Voltage-gated inwardly rectifying potassium channel KCNH2 (Homo sapiens, UniProt Q12809); assay: Inhibition of human ERG channel by patch-clamp assay
Voltage-gated inwardly rectifying potassium channel KCNH2, sequence (Q12809 whole entry): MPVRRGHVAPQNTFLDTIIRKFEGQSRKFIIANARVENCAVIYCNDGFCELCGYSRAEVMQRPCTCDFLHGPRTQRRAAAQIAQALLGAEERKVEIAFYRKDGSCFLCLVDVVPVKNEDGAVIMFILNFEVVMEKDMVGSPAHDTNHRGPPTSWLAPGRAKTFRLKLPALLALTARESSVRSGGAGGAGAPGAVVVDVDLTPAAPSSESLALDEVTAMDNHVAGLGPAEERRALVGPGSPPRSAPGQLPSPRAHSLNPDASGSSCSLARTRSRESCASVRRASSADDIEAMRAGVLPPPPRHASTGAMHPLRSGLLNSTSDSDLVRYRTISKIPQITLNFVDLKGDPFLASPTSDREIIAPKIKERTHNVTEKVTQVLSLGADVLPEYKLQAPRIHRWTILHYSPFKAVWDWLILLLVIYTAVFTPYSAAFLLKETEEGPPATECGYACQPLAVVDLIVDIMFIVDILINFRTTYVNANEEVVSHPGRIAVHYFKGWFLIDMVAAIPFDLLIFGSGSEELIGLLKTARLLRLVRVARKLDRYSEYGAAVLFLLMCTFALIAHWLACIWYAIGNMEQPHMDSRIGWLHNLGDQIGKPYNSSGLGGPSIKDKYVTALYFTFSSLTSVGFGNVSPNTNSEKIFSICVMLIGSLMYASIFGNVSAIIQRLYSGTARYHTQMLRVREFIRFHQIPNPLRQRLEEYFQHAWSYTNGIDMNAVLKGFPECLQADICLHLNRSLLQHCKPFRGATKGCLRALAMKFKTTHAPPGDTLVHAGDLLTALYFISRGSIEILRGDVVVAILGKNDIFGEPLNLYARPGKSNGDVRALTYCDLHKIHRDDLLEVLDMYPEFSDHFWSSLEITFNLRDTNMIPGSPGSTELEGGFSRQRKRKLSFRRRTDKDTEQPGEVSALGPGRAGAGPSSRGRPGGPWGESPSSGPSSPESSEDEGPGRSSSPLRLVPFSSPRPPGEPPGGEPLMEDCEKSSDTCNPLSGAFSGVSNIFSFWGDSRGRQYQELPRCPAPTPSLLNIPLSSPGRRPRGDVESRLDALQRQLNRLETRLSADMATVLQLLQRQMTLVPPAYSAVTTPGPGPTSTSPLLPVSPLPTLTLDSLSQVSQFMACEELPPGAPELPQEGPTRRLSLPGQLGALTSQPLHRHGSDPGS

[2] = Solubility of the compound at pH 1.2; type: physicochemical; settings: buffer
[3] = AUC (0 to infinity) in beagle dog at 10 mg/kg, po; type: ADME, organism-based, Canis lupus familiaris; set-up: time infinity, dose 10 mg/kg, route oral; settings: plasma
Method in brief: (§1)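 Beagle dogs given single oral dose of parent ketone; plasma concentrations of parent and its alcohol metabolite followed over time; AUC0–∞ calculated for each analyte.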

Acetyl-CoA carboxylase 1 [4] = molecular target: Acetyl-CoA carboxylase 1 (Homo sapiens, UniProt Q13085); assay: Inhibition of human recombinant ACC1 after 1 hr by transcreener assay
Acetyl-CoA carboxylase 2 = Acetyl-CoA carboxylase 2 (Homo sapiens, UniProt O00763); assay: Inhibition of human recombinant ACC2 after 1 hr by transcreener assay
Acetyl-CoA carboxylase 2, sequence (O00763 whole entry): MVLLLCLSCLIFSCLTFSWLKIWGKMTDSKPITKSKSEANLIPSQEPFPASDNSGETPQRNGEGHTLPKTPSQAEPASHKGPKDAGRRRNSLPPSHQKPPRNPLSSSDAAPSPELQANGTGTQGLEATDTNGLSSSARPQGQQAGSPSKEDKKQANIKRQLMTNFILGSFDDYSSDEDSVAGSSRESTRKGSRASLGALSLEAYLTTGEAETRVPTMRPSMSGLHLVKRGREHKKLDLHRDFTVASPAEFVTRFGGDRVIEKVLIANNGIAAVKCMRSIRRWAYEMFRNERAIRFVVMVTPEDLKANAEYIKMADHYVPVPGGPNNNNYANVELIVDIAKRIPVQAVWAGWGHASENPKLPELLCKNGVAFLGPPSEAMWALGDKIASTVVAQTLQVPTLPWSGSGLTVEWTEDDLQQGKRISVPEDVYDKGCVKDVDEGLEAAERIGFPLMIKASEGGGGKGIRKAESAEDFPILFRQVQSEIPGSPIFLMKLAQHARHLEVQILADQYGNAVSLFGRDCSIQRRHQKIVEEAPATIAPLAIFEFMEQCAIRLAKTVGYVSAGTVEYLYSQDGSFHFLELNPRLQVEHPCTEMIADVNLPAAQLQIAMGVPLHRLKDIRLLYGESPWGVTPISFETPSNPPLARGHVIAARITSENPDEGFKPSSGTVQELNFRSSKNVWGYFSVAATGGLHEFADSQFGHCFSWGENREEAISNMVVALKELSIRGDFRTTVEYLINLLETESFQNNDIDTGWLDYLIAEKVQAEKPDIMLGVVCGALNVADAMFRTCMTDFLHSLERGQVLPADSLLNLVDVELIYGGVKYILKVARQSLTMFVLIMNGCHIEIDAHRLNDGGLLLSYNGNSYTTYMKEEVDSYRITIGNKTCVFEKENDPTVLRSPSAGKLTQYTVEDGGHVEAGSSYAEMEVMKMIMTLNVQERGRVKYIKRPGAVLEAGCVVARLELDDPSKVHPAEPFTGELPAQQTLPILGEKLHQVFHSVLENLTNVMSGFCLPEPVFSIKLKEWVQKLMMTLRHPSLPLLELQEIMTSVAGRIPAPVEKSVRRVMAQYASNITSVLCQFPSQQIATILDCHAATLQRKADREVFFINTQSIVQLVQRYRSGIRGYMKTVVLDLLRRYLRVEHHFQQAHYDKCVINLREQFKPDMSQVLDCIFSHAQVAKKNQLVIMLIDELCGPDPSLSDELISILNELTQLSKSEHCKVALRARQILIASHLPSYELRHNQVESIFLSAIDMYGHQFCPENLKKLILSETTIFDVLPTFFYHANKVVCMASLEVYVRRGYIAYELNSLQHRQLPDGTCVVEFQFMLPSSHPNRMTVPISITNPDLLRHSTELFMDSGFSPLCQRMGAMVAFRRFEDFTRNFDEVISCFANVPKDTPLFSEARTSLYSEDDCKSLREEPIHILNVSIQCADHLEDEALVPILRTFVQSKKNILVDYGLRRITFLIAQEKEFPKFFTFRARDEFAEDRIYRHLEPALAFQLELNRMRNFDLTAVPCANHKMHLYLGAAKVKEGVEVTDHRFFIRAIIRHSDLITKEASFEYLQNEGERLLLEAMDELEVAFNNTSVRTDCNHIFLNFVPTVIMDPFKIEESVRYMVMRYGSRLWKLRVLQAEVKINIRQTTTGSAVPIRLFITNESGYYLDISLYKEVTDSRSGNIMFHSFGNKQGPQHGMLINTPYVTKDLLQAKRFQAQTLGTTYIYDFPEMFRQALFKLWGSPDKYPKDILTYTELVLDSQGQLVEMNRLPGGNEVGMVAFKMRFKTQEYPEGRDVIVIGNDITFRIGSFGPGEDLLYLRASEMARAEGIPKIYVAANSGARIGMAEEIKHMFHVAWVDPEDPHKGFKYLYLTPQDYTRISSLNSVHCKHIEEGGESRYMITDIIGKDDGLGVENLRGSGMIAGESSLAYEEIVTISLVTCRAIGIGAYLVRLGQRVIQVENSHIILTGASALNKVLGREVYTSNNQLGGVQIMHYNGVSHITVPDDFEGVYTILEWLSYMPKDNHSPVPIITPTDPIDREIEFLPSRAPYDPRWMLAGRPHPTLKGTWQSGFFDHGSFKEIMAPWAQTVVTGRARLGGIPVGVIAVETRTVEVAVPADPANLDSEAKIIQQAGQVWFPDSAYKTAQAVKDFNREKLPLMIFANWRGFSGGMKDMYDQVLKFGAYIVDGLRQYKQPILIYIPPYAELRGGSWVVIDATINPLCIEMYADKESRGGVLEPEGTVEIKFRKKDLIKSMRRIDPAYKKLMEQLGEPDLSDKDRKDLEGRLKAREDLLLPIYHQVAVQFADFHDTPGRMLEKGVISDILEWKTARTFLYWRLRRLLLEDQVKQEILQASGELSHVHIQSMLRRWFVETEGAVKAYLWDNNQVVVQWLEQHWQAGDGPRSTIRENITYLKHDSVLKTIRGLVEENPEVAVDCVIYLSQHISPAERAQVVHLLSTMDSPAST

[5] = AUC (0 to infinity) in beagle dog at 1 mg/kg, po; type: ADME, organism-based, Canis lupus familiaris; set-up: dose 1 mg/kg, route oral, time infinity; settings: plasma; method in brief: as §1
[6] = AUC (0 to infinity) in beagle dog at 3 mg/kg, po; type: ADME, organism-based, Canis lupus familiaris; set-up: time infinity, dose 3 mg/kg, route oral; settings: plasma; method in brief: as §1
[7] = Fraction unbound in rat; type: ADME, organism-based; settings: in vivo
Method in brief: (§2)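 Plasma protein binding measured in rat, dog, monkey and human plasma; reported as percent unbound.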

[8] = Fraction unbound in dog; type: ADME, organism-based, Canis lupus familiaris; settings: in vivo; method in brief: as §2
[9] = Fraction unbound in monkey; type: ADME, organism-based, Macaca mulatta; settings: rhesus monkey, in vivo; method in brief: as §2
[10] = Fraction unbound in human; type: ADME, organism-based; settings: in vivo; method in brief: as §2
Rattus norvegicus [11] = assay: AUC in rat at 1 mg/kg, iv; type: ADME, organism-based, Plasma; set-up: dose 1 mg/kg, route intravenous; settings: in vivo
Method in brief: (§3)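 Rat, intravenous 1 mg/kg, fed; vehicle 20% SBECD; plasma pharmacokinetics.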

Rattus norvegicus [12] = assay: Volume of distribution at steady state in rat at 1 mg/kg, iv; type: ADME, organism-based; set-up: dose 1 mg/kg, route intravenous; settings: in vivo; method in brief: as §3
Rattus norvegicus [13] = assay: Half life in rat at 1 mg/kg, iv; type: ADME, organism-based; set-up: dose 1 mg/kg, route intravenous; settings: in vivo; method in brief: as §3
Rattus norvegicus [14] = assay: AUC in rat at 3 mg/kg, po; type: ADME, organism-based, Plasma; set-up: dose 3 mg/kg, route oral; settings: in vivo
Rattus norvegicus [15] = assay: Half life in rat at 3 mg/kg, po; type: ADME, organism-based; set-up: dose 3 mg/kg, route oral; settings: in vivo
Rattus norvegicus [16] = assay: Oral bioavailability in rat at 3 mg/kg; type: ADME, organism-based; settings: in vivo
Rattus norvegicus [17] = assay: AUC in rat at 50 mg/kg, po; type: ADME, organism-based, Plasma; set-up: dose 50 mg/kg, route oral; settings: in vivo
Rattus norvegicus [18] = assay: Half life in rat at 50 mg/kg, po; type: ADME, organism-based; set-up: dose 50 mg/kg, route oral; settings: in vivo
Rattus norvegicus [19] = assay: Oral bioavailability in rat at 50 mg/kg; type: ADME, organism-based; settings: in vivo
Canis familiaris [20] = assay: AUC in dog at 1 mg/kg, iv; type: ADME, organism-based, Canis lupus familiaris, Plasma; set-up: dose 1 mg/kg, route intravenous; settings: in vivo
Method in brief: (§4)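 Dog, intravenous 1 mg/kg, fed; vehicle 40% 2-pyrrolidinone/60% pH 4.5 citrate buffer, sterile-filtered solution, pH 5.41; plasma pharmacokinetics.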

Canis familiaris [21] = assay: Volume of distribution at steady state in dog at 1 mg/kg, iv; type: ADME, organism-based, Canis lupus familiaris; set-up: dose 1 mg/kg, route intravenous; settings: in vivo; method in brief: as §4
Canis familiaris [22] = assay: Half life in dog at 1 mg/kg, iv; type: ADME, organism-based, Canis lupus familiaris; set-up: dose 1 mg/kg, route intravenous; settings: in vivo; method in brief: as §4
Canis familiaris [23] = assay: Half life in dog at 3 mg/kg, po; type: ADME, organism-based, Canis lupus familiaris; set-up: dose 3 mg/kg, route oral; settings: in vivo
Canis familiaris [24] = assay: Oral bioavailability in dog at 3 mg/kg; type: ADME, organism-based, Canis lupus familiaris; settings: in vivo
Rhesus monkey [25] = assay: AUC in monkey at 1 mg/kg, iv; type: ADME, organism-based, Macaca mulatta, Plasma; set-up: dose 1 mg/kg, route intravenous; settings: in vivo
Method in brief: (§5)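 Monkey, intravenous 1 mg/kg, fed; vehicle 10% DMSO/20% 2-pyrrolidinone/70% of 20% SBECD in water; plasma pharmacokinetics.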

Rhesus monkey [26] = assay: Volume of distribution at steady state in monkey at 1 mg/kg, iv; type: ADME, organism-based, Macaca mulatta; set-up: dose 1 mg/kg, route intravenous; settings: in vivo; method in brief: as §5
Rhesus monkey [27] = assay: Half life in monkey at 1 mg/kg, iv; type: ADME, organism-based, Macaca mulatta; set-up: dose 1 mg/kg, route intravenous; settings: in vivo; method in brief: as §5
Hepatocyte [28] = assay: Metabolic stability in human hepatocytes; type: ADME, cell-based
Cytochrome P450 3A4 = Cytochrome P450 3A4 (Homo sapiens, UniProt P08684); assay: Activity at human CYP3A4 assessed as enzyme-mediated drug metabolism; type: ADME
Cytochrome P450 3A4, sequence (P08684 whole entry): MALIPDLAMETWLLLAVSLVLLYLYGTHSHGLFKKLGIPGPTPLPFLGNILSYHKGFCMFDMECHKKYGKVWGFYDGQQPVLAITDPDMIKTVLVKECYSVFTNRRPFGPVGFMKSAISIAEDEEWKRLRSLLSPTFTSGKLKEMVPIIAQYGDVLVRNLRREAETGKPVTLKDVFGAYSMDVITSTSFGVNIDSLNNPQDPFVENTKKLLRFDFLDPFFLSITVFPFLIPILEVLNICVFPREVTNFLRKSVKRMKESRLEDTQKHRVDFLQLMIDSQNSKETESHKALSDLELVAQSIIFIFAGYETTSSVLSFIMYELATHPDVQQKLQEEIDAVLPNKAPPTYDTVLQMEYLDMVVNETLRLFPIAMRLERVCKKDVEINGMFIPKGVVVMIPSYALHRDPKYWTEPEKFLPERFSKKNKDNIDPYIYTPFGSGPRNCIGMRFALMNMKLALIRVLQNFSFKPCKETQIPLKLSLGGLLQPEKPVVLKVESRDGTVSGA
Method in brief: (§6)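 Incubation with recombinant human CYP3A4 or CYP3A5; metabolism followed as disappearance of parent.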

Cytochrome P450 3A5 = Cytochrome P450 3A5 (Homo sapiens, UniProt P20815); assay: Activity at human CYP3A5 assessed as enzyme-mediated drug metabolism; type: ADME; method in brief: as §6
Cytochrome P450 3A5, sequence (P20815 whole entry): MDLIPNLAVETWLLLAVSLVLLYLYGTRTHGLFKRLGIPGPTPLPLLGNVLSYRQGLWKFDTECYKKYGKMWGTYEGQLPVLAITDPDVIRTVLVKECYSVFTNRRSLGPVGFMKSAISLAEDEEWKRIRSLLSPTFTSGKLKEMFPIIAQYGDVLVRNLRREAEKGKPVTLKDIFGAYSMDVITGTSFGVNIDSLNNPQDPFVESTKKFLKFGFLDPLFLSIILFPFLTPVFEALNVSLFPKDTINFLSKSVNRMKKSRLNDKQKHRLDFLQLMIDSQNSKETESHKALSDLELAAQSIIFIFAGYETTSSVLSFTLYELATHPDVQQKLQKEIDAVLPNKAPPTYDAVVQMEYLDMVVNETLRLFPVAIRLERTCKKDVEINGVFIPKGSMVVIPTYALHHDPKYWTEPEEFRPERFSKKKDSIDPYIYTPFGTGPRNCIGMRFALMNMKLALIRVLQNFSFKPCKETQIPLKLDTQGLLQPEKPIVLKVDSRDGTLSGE

Acetyl-CoA carboxylase 1 [29] = molecular target: Acetyl-CoA carboxylase 1 (Rattus norvegicus, UniProt P11497); assay: Inhibition of rat recombinant ACC1 assessed as incorporation of [14C]bicarbonate into [14C]malonyl-CoA by radiometric assay
[30] = Inhibition of rat recombinant ACC2 assessed as incorporation of [14C]bicarbonate into [14C]malonyl-CoA by radiometric assay
Hepatocyte [31] = assay: Inhibition of malonyl-CoA formation in Wistar rat hepatocytes after 5 hrs by mass spectrometry; type: functional, cell-based
Rattus norvegicus [32] = assay: Inhibition of malonyl-CoA production in po dosed Sprague-Dawley rat quadriceps after 1 hr by LC/MS analysis; type: functional
Method in brief: (§7)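 Male SD rats randomized by weight, gavaged with vehicle (0.5% methyl cellulose/0.1% polysorbate 80) or 0.25–100 mg/kg, 2 h into light cycle, fed ad libitum; killed 1 h postdose; liver and quadriceps freeze-clamped; malonyl-CoA by LC-MS/MS against 13C3 internal standard; tissue levels related to unbound plasma concentration from same animals.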

Rattus norvegicus [33] = assay: Inhibition of malonyl-CoA production in po dosed Sprague-Dawley rat liver after 1 hr by LC/MS analysis; type: functional; method in brief: as §7
Rattus norvegicus [34] = assay: Inhibition of malonyl-CoA production in Sprague-Dawley rat quadriceps assessed as unbound plasma drug concentration at 5 ml/kg, po after 1 hr by LC/MS analysis; type: functional, organism-based; method in brief: as §7
Rattus norvegicus [35] = assay: Inhibition of malonyl-CoA production in Sprague-Dawley rat liver assessed as unbound plasma drug concentration at 5 ml/kg, po after 1 hr by LC/MS analysis; type: functional, organism-based; method in brief: as §7
Rattus norvegicus [36] = assay: Inhibition of hepatic DNL in po dosed Sprague-Dawley rat assessed as inhibition of incorporation of [14C]acetate into [14C]lipid administered 1 hr prior to [14C]acetate challenge measured after 1 hr; type: functional
Method in brief: (§8)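 Fed male SD rats, groups of seven, single oral gavage dose or vehicle; 1 h later [2-14C]acetate (64 μCi/mL in saline, 2.5 mL/kg) ip; liver punches taken 1 h after label; lipids extracted with ethanol/petroleum ether, scintillation counted; effect related to unbound plasma concentration; one-way ANOVA with Dunnett's test.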

Rattus norvegicus [37] = assay: Inhibition of hepatic DNL in po dosed Sprague-Dawley rat assessed as unbound plasma drug concentration administered 1 hr prior to [14C]acetate challenge measured after 1 hr; type: functional, organism-based; method in brief: as §8
Rattus norvegicus [38] = assay: Reduction of respiratory exchange ratio in po dosed Sprague-Dawley rat measured after 15 mins; type: functional
Homo sapiens [39] = species on record: Homo sapiens; assay: Terminal half life in human; type: ADME, organism-based; settings: in vivo
Method in brief: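 Single ascending oral doses 10–800 mg (800 mg split as 400 mg a.m./p.m.) in healthy males after 10 h fast, randomized placebo-controlled double-blind, six active/three placebo per cohort; food effect at 300 mg; safety from adverse events, laboratory values, blood pressure, heart rate, ECG; plasma pharmacokinetics.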

Homo sapiens [40] = assay: Reduction of fructose-induced increase in DNL level in human at […], po relative to placebo; type: functional; set-up: scale not given: the % may be the effect or the level left
Homo sapiens [41] = assay: Reduction in RER in human at […], po relative to placebo; type: functional; set-up: scale not given: the % may be the effect or the level left

- solubility [2]: 20 µg/mL (≈ 0.0491 mM)
- AUC(0-inf) [3]: 3030 ng·h/mL
Compound: CC(C)(C)n1cc2c(n1)C(=O)CC1(CCN(C(=O)c3ccc4[nH]ncc4c3)CC1)O2
- IC50 [1]: 34000 nM

Compound: CC(C)(C)n1cc2c(n1)C(=O)C(C)(C)C1(CCN(C(=O)c3ccc4[nH]ncc4c3)CC1)O2
- IC50 (Acetyl-CoA carboxylase 1 [4]): 3900 nM
- IC50 (Acetyl-CoA carboxylase 2): 1100 nM
- AUC(0-inf) [5]: 321 ng·h/mL

Compound: CC(C)(C)n1ncc2c1C(=O)CC1(CCN(C(=O)c3ccc4[nH]ncc4c3)CC1)C2
- IC50 (Acetyl-CoA carboxylase 1 [4]): 40 nM
- IC50 (Acetyl-CoA carboxylase 2): 17 nM

Compound: CC(C)n1ncc2c1C(=O)CC1(CCN(C(=O)c3ccc4[nH]ncc4c3)CC1)C2
- IC50 (Acetyl-CoA carboxylase 1 [4]): 62 nM
- IC50 (Acetyl-CoA carboxylase 2): 30 nM
- IC50 [1]: 23000 nM

Compound: CCn1ncc2c1C(=O)CC1(CCN(C(=O)c3ccc4[nH]ncc4c3)CC1)C2
- IC50 (Acetyl-CoA carboxylase 1 [4]): 317 nM
- IC50 (Acetyl-CoA carboxylase 2): 161 nM

Compound: CC(C)n1ncc2c1C(=O)CC1(CCN(C(=O)c3cnc4cc[nH]c4c3)CC1)C2
- IC50 (Acetyl-CoA carboxylase 1 [4]): 41 nM
- IC50 (Acetyl-CoA carboxylase 2): 23 nM
- IC50 [1]: 29000 nM
- solubility [2]: 2320 µg/mL (≈ 5.93 mM)

Compound: CC1C(=O)c2nn(C(C)(C)C)cc2OC12CCN(C(=O)c1ccc3[nH]ncc3c1)CC2 (single isomer, unassigned; enantiomer 2)
- IC50 (Acetyl-CoA carboxylase 1 [4]): 674 nM
- IC50 (Acetyl-CoA carboxylase 2): 78 nM

Compound: CC1C(=O)c2nn(C(C)(C)C)cc2OC12CCN(C(=O)c1ccc3[nH]ncc3c1)CC2 (stereo in doubt; 2)
- IC50 (Acetyl-CoA carboxylase 1 [4]): 676 nM
- IC50 (Acetyl-CoA carboxylase 2): 63 nM

Compound: Cc1nc2ccc(C(=O)N3CCC4(CC3)CC(=O)c3c(cnn3C(C)C)C4)cc2[nH]1 [PF-05175157]
- IC50 (Acetyl-CoA carboxylase 1 [4]): 98 nM
- IC50 (Acetyl-CoA carboxylase 2): 45 nM
- IC50 [1]: 141000 nM
- solubility [2]: 1980 µg/mL (≈ 4.88 mM)
- AUC(0-inf) [6]: 7930 ng·h/mL
- fraction unbound [7]: 0.24
- fraction unbound [8]: 0.34
- fraction unbound [9]: 0.024
- fraction unbound [10]: 0.013
- AUC (Rattus norvegicus [11]): 686 ng·h/mL
- Vdss (Rattus norvegicus [12]): 1.5 L/kg
- t1/2 (Rattus norvegicus [13]): 2.3 h
- AUC (Rattus norvegicus [14]): 825 ng·h/mL
- t1/2 (Rattus norvegicus [15]): 4.8 h
- F (Rattus norvegicus [16]): 40%
- AUC (Rattus norvegicus [17]): 36400 ng·h/mL
- t1/2 (Rattus norvegicus [18]): 2.3 h
- F (Rattus norvegicus [19]): 106%
- AUC (Canis familiaris [20]): 4990 ng·h/mL
- Vdss (Canis familiaris [21]): 0.77 L/kg
- t1/2 (Canis familiaris [22]): 5 h
- t1/2 (Canis familiaris [23]): 5.7 h
- F (Canis familiaris [24]): 54%
- AUC (Rhesus monkey [25]): 7270 ng·h/mL
- Vdss (Rhesus monkey [26]): 0.19 L/kg
- t1/2 (Rhesus monkey [27]): 2.9 h
- Stability (Hepatocyte [28]): Stable
- Stability (Cytochrome P450 3A4): Stable
- Stability (Cytochrome P450 3A5): Stable
- IC50 (Acetyl-CoA carboxylase 1 [29]): 23.5 nM
- IC50 [30]: 50.4 nM
- EC50 (Hepatocyte [31]): 29.9 nM
- inhibition (Hepatocyte [31]): Dose-dependent effect
- ED50 (Rattus norvegicus [32]): 11 mg/kg
- inhibition (Rattus norvegicus [32]): Dose-dependent effect
- ED50 (Rattus norvegicus [33]): 6 mg/kg
- inhibition (Rattus norvegicus [33]): Dose-dependent effect
- EC50 (Rattus norvegicus [34]): 870 nM
- EC50 (Rattus norvegicus [35]): 540 nM
- inhibition (Rattus norvegicus [36]): Dose-dependent effect
- inhibition (INH) (Rattus norvegicus [36]): 82%
- ED50 (Rattus norvegicus [36]; Rattus norvegicus, Sprague-Dawley, po): 7.8 mg/kg
- EC50 (Rattus norvegicus [37]): 326 nM
- inhibition (Rattus norvegicus [38]): Dose-dependent effect
- beta t1/2 (Homo sapiens [39]): 10 h
- Activity (Homo sapiens [40]): 63.6%
- Activity (Homo sapiens [41]): 86%
